Data published in article PMC3288198 (ACS Chemical Biology, 2011).
Like-named read-outs stand apart in the source and are kept apart here.

Assays:
Assay type in all cases: biochemical
[1] = molecular target: HDAC2 (Homo sapiens, UniProt Q92769); experiment: HDAC deacetylase homogenous fluorescence assay, HDAC2; settings: for Ki: read-out: HDAC2 Ki, converted from IC50 using Cheng-Prusoff equation
How it was run: (§1)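 Baculovirus-expressed recombinant human enzyme (HDAC3 as HDAC3/N-CoR2 complex) incubated with serially diluted test compound over a 12-point titration. Substrate: acetylated AMC-K(Ac)GL. Deacetylated product cleaved by lysine peptidase to free MCA, read at ex 355/em 460 nm. Data normalised to control plate by plate. IC50 and SD from non-linear regression; Ki via Cheng-Prusoff, Ki = IC50/(1+[S]/Km).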

[2] = molecular target: T1, HDAC6 (Homo sapiens, UniProt Q9UBN7); experiment: HDAC deacetylase homogenous fluorescence assay, HDAC6
T1 sequence (Q9UBN7 1-1215): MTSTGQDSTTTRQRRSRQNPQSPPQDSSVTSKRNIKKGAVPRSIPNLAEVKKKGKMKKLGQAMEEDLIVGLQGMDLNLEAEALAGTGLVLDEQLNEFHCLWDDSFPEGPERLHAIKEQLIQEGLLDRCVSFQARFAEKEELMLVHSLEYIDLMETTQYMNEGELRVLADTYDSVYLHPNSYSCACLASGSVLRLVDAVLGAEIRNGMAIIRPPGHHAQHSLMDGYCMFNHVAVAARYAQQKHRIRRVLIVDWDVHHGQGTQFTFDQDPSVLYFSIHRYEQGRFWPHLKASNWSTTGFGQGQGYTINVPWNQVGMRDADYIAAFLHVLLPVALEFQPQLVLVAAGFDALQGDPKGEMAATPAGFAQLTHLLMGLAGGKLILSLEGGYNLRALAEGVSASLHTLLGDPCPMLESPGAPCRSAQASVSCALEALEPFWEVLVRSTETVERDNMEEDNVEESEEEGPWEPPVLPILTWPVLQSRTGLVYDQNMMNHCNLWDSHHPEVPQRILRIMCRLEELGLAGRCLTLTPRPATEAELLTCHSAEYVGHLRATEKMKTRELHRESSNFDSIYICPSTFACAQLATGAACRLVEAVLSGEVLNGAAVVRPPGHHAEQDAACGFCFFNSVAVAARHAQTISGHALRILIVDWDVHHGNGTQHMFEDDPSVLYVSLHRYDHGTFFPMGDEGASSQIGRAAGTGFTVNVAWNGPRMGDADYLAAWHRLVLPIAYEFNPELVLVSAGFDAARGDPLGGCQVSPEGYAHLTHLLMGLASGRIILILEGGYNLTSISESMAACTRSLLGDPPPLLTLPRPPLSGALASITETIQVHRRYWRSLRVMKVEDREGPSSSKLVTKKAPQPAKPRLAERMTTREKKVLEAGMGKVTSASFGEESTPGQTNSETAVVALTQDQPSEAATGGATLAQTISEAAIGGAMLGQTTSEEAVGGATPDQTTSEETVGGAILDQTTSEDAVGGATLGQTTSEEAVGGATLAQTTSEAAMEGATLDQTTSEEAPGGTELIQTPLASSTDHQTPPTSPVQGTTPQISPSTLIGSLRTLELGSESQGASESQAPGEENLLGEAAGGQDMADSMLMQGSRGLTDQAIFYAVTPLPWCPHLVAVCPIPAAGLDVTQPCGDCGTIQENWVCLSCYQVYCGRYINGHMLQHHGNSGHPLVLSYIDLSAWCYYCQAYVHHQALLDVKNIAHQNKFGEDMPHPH
How it was run: as §1

[3] = molecular target: T2, HDAC11 (Homo sapiens, UniProt Q96DB2); experiment: HDAC deacetylase homogenous fluorescence assay, HDAC11
T2 sequence (Q96DB2 1-347): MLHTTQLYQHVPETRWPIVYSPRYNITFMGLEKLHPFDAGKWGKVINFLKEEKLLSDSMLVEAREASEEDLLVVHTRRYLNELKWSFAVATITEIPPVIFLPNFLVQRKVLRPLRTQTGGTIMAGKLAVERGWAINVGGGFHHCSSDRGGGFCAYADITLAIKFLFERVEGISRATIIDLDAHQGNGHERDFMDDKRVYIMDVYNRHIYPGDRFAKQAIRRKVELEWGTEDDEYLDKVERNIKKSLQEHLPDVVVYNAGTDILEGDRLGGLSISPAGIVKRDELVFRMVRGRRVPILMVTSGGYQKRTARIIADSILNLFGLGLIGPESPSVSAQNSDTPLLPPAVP

[4] = molecular target: HDAC1 (Homo sapiens, UniProt Q13547); experiment: HDAC deacetylase homogenous fluorescence assay, HDAC1
HDAC1, sequence (Q13547 whole entry): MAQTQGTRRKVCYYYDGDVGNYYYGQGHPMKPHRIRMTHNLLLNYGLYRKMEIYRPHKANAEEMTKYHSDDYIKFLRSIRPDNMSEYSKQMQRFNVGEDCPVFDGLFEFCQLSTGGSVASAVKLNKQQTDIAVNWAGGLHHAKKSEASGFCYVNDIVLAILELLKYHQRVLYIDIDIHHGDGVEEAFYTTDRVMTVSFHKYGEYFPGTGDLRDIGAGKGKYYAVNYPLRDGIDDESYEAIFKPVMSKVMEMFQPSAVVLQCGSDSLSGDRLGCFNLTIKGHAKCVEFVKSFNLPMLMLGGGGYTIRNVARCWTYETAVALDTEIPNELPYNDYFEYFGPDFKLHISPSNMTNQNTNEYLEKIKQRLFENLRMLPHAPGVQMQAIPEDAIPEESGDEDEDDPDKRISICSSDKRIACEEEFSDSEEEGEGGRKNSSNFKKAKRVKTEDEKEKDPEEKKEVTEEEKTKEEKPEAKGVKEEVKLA
How it was run: as §1

[5] = molecular target: T3, HDAC7 (Homo sapiens, UniProt Q8WUI4); experiment: HDAC deacetylase homogenous fluorescence assay, HDAC7
T3 sequence (Q8WUI4 1-952): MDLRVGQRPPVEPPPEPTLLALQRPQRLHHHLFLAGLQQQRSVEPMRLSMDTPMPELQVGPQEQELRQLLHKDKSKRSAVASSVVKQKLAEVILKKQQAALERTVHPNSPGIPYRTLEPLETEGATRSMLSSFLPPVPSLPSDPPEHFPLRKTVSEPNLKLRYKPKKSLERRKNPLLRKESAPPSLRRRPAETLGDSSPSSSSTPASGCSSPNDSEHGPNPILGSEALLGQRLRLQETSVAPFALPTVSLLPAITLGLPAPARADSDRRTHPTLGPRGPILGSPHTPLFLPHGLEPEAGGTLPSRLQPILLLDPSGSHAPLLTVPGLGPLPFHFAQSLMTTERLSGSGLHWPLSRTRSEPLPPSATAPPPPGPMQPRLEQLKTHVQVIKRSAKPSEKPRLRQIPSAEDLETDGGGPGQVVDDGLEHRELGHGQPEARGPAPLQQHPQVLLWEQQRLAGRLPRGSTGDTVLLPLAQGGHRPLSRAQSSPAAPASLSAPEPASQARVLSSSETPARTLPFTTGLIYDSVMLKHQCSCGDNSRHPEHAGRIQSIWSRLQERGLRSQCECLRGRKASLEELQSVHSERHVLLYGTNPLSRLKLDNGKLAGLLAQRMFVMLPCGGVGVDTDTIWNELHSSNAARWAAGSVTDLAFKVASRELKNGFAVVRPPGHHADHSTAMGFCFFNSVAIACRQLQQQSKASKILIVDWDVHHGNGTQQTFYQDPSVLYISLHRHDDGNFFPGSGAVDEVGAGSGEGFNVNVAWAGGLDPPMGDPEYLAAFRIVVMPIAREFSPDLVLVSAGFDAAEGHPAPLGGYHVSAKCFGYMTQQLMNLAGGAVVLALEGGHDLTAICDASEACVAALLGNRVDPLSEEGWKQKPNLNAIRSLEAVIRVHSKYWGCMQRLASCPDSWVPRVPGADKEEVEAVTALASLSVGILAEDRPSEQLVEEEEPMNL

[6] = molecular target: HDAC4 (Homo sapiens, UniProt P56524); experiment: HDAC deacetylase homogenous fluorescence assay, HDAC4
HDAC4, sequence (P56524 whole entry): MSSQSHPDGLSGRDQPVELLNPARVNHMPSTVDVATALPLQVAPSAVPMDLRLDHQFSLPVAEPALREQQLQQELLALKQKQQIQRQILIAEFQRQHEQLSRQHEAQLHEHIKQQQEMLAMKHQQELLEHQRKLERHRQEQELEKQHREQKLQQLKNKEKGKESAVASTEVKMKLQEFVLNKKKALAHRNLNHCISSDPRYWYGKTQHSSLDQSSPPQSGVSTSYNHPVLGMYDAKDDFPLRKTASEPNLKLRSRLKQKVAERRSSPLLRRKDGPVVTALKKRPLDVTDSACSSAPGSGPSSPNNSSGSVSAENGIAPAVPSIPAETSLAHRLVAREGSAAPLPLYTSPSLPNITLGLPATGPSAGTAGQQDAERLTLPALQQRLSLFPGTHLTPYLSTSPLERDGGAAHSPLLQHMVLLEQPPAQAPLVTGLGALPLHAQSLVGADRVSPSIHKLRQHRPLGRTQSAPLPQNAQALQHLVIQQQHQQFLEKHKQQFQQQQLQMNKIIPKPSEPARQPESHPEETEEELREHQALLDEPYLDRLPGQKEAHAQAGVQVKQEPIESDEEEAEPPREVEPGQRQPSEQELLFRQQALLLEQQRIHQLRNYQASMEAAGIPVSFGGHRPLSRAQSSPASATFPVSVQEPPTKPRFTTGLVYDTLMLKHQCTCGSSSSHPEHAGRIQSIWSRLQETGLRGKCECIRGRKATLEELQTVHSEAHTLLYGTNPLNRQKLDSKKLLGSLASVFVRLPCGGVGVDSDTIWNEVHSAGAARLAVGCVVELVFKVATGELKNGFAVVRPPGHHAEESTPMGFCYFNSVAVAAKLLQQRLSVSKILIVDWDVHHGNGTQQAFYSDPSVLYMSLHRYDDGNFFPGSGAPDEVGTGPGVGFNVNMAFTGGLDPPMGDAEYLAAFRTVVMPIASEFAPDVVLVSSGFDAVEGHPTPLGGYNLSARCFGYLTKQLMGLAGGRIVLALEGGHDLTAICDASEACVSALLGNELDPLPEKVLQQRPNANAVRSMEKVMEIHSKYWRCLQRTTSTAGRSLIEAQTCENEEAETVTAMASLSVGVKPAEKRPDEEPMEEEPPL

[7] = read-out: HDAC2 IC50, 12 point titration, acetylated substrate
[8] = read-out: HDAC6 IC50, 12 point titration, acetylated substrate
[9] = read-out: HDAC6 Ki, converted from IC50 using Cheng-Prusoff equation
[10] = read-out: HDAC11 IC50, 12 point titration, trifluoroacetylated substrate
[11] = read-out: HDAC1 IC50, 12 point titration, acetylated substrate
[12] = read-out: HDAC1 Ki, converted from IC50 using Cheng-Prusoff equation
[13] = read-out: HDAC7 IC50, 12 point titration, trifluoroacetylated substrate
[14] = read-out: HDAC7 Ki, converted from IC50 using Cheng-Prusoff equation
[15] = read-out: HDAC4 IC50, 12 point titration, trifluoroacetylated substrate
[16] = read-out: HDAC4 Ki, converted from IC50 using Cheng-Prusoff equation

HDAC2, sequence (Q92769 whole entry): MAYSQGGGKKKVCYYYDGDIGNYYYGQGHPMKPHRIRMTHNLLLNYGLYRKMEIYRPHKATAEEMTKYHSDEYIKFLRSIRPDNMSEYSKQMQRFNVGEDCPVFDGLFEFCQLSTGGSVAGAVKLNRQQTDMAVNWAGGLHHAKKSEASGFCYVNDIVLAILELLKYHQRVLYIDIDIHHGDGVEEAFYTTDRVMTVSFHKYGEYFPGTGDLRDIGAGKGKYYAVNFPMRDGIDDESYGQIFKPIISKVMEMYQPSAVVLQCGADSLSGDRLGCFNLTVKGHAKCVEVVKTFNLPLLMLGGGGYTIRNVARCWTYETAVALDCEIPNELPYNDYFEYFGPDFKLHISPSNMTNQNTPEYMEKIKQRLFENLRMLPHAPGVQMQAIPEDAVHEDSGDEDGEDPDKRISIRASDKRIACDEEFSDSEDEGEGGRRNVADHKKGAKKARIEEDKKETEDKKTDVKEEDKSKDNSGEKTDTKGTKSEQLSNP

Q: Which results are given for `OC[C@H]1O[C@H]([S-])[C@H](O)[C@@H](O)[C@@H]1O.[Au+]` [Aurothioglucose, 1-thio-D-glucopyronaose gold salt]?
A: IC50 [1, 7]: > 180 µM; IC50 [2, 8]: 14.4 ± 5.8 µM; Ki [2, 9]: 3.49 µM; IC50 [3, 10]: > 180 µM; IC50 [4, 11]: 4.4 ± 1.1 µM; Ki [4, 12]: 0.47 µM; IC50 [5, 13]: 22.4 ± 4.4 µM; Ki [5, 14]: 6.35 µM; IC50 [6, 15]: 4.1 ± 2.1 µM; Ki [6, 16]: 0.7 µM

Q: Which IC50 [1] does the source give for `O=c1c2ccccc2[se]n1-c1ccccc1` [Ebselen, 2-phenyl-1,2-benzisoselenazol-3(2H)-one] here?
A: Its IC50 is 1.4 ± 0.3 µM.

Q: What about the Ki [1] of the same molecule?
A: Its Ki is 0.08 µM.

Q: What about the IC50 [2] of the same molecule?
A: The IC50 was 12.8 ± 2.6 µM.

Q: What about the Ki [2] of the same molecule?
A: The Ki was 3.1 µM.

Q: What about the IC50 [3] of the same molecule?
A: Its IC50 is 22.5 ± 2.4 µM.

Q: And the Ki [3]?
A: Its Ki is 4.41 µM.

Q: And the IC50 [4]?
A: Its IC50 is 1.5 ± 0.4 µM.

Q: And the Ki [4]?
A: The Ki was 0.15 µM.

Q: And the IC50 [5]?
A: Its IC50 is 10.9 ± 2.2 µM.

Q: What about the Ki [5] of the same molecule?
A: The Ki was 3.09 µM.

Q: And the IC50 [6]?
A: The IC50 was 1.2 ± 0.2 µM.

Q: What about the Ki [6] of the same molecule?
A: Its Ki is 0.2 µM.

Q: What does the source list for `NC(N)=Nc1ccc2[nH]c3c(c2c1)C[C@@]1(O)[C@H]2Cc4ccc(O)c5c4[C@@]1(CCN2CC1CC1)[C@H]3O5` [GNTI, guanidinyl-naltrindole di-trifluoroacetate]?
A: IC50 [1, 7]: 26.2 ± 7.6 µM; Ki [1]: 1.48 µM; IC50 [2, 8]: > 180 µM; IC50 [3, 10]: > 180 µM; IC50 [4, 11]: 30.2 ± 7.3 µM; Ki [4, 12]: 3.24 µM; IC50 [5, 13]: 18.9 ± 1 µM; Ki [5, 14]: 5.36 µM; IC50 [6, 15]: 13.4 ± 1.6 µM; Ki [6, 16]: 2.29 µM

Q: What does the source list for `O=C1C(SCCO)=C(SCCO)C(=O)c2ccccc21` [NSC-95397, 2,3-bis[(2-Hydroxyethyl)thio]-1,4-naphthoquinone]?
A: IC50 [1]: > 100 µM; IC50 [2]: 12.7 ± 2.5 µM; Ki [2]: 3.07 µM; IC50 [3]: 37.8 ± 1.4 µM; Ki [3]: 7.41 µM; IC50 [4]: > 180 µM; IC50 [5]: 13.1 ± 4.3 µM; Ki [5]: 3.72 µM; IC50 [6]: 7.2 ± 2.8 µM; Ki [6]: 1.23 µM

Q: With `COc1ccc2c(c1)CC[C@@H]1[C@@H]2CC[C@]2(C)[C@@H](NCCCCCCN3C(=O)C=CC3=O)CC[C@@H]12` [U-73122, 1-[6-[[(17beta)-3-methoxyestra-1,3,5([10])-trien-17-yl]amion]hexyl]-1H-pyrrole-2,5-dione] as the molecule, how does the IC50 [1, 7] read?
A: The IC50 was over 100 µM.

Q: What about the IC50 [2, 8] of the same molecule?
A: Its IC50 is 45.2 ± 12.6 µM.

Q: What about the Ki [2, 9] of the same molecule?
A: The Ki was 11 µM.

Q: And the IC50 [3, 10]?
A: Its IC50 is over 180 µM.

Q: What about the IC50 [4, 11] of the same molecule?
A: The IC50 was 38.4 ± 15.5 µM.

Q: What about the Ki [4, 12] of the same molecule?
A: The Ki was 4.11 µM.

Q: What about the IC50 [5, 13] of the same molecule?
A: Its IC50 is over 180 µM.

Q: And the IC50 [6, 15]?
A: Its IC50 is 31.2 ± 0.2 µM.

Q: And the Ki [6, 16]?
A: Its Ki is 5.33 µM.
